ChEMBL document CHEMBL3046016, “Antifeedant and growth inhibitory effects of some neo-clerodane diterpenoids isolated from Clerodendron species (Verbenaceae) on Earias vitella and Spodoptera litura” (2003)

Key:
Format in all cases: functional
Earias vittella [1] = test: Insecticidal activity against male adult Earias vitella assessed as adult longevity time at 10 ug/cm3 administered through artificial diet containing Abelmoschus esculentus seed powder (reference value: 8.2 +/- 0.4 days)
Earias vittella [2] = test: Insecticidal activity against adult Earias vitella assessed as adult deformity at 10 ug/cm3 administered through artificial diet containing Abelmoschus esculentus seed powder (reference value: 4%)
Spodoptera litura [3] = test: Insecticidal activity against third-instar larval stage of Spodoptera litura in compound-treated castor leaves assessed as total larval duration time at 5 ug/cm2 (reference value: 12.4 +/- 0.48 days)
Spodoptera litura [4] = test: Insecticidal activity against adult Spodoptera litura in compound-treated castor leaves assessed as adult deformity at 10 ug/cm2 relative to control
Spodoptera litura [5] = test: Insecticidal activity against adult Spodoptera litura in compound-treated castor leaves assessed as adult emergence at 5 ug/cm2 relative to control
Spodoptera litura [6] = test: Insecticidal activity against third-instar larval stage of Spodoptera litura in compound-treated castor leaves assessed as total larval duration time at 10 ug/cm2 (reference value: 12.4 +/- 0.48 days)
Earias vittella [7] = test: Insecticidal activity against pupal stage of Earias vitella assessed as pupal mortality at 10 ug/cm3 administered through artificial diet containing Abelmoschus esculentus seed powder (reference value: 8%)
Earias vittella [8] = test: Insecticidal activity against pupal stage of Earias vitella assessed as pupal weight at 10 ug/cm3 administered through artificial diet containing Abelmoschus esculentus seed powder (reference value: 88.2 +/- 4.01 mg)
Earias vittella [9] = test: Insecticidal activity against pupal stage of Earias vitella assessed as pupal weight at 5 ug/cm3 administered through artificial diet containing Abelmoschus esculentus seed powder (reference value: 88.2 +/- 4.01 mg)
Spodoptera litura [10] = test: Antifeedant activity against third-instar larval stage of Spodoptera litura in compound-treated castor leaves assessed as decrease in diet consumption at 5 ug/cm2 after 24 hr by no-choice leaf disk assay relative to acetone-treated control; set-up: scale not given: the % may be the effect or the level left
How it was run: (§1)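 Larvae were reared on castor leaves at 25 ± 2 °C. In a no-choice test, compound in acetone was painted on the abaxial side of castor leaf disks and air-dried. Five freshly molted third-instar larvae, starved 4 h, were placed per Petri dish with wet cotton. There were five replicates. After 24 h, consumed leaf area was read on a leaf area meter. %AF = 100 − (treated/control)×100.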

Earias vittella [11] = test: Insecticidal activity against third-instar larval stage of Earias vitella assessed as larval mortality at 5 ug/cm3 administered through artificial diet containing Abelmoschus esculentus seed powder (reference value: 4%)
Earias vittella [12] = test: Antifeedant activity against third-instar larval stage of Earias vitella assessed as decrease in diet consumption at 5 ug/cm3 administered through artificial diet containing Abelmoschus esculentus seed powder after 24 hr relative to acetone-treated control; set-up: scale not given: the % may be the effect or the level left
How it was run: (§2)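 Artificial diet was modified Klein medium with bhendi (Abelmoschus esculentus) seed powder in place of alfalfa. Compound in acetone was mixed into bhendi meal 12 h before diet preparation so the solvent evaporated. One 3 g diet cube was given to five freshly molted third-instar larvae in a muslin-covered container. After 24 h the cubes were weighed. %AF = 100 − (treated/control)×100.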

Earias vittella [13] = test: Insecticidal activity against adult Earias vitella assessed as adult emergence at 10 ug/cm3 administered through artificial diet containing Abelmoschus esculentus seed powder (reference value: 88%)
Earias vittella [14] = test: Insecticidal activity against pupal stage of Earias vitella assessed as pupal mortality at 5 ug/cm3 administered through artificial diet containing Abelmoschus esculentus seed powder (reference value: 8%)
Spodoptera litura [15] = test: Insecticidal activity against adult Spodoptera litura in compound-treated castor leaves assessed as adult emergence at 10 ug/cm2 relative to control
Spodoptera litura [16] = test: Insecticidal activity against pupal stage of Spodoptera litura in compound-treated castor leaves assessed as pupal weight at 10 ug/cm2 (reference value: 302.4 +/- 5.9 mg)
Earias vittella [17] = test: Insecticidal activity against third-instar larval stage of Earias vitella assessed as larval mortality at 10 ug/cm3 administered through artificial diet containing Abelmoschus esculentus seed powder (reference value: 4%)
Spodoptera litura [18] = test: Insecticidal activity against female adult Spodoptera litura in compound-treated castor leaves assessed as adult longevity time at 5 ug/cm2 (reference value: 10 +/- 0.63 days)
Spodoptera litura [19] = test: Insecticidal activity against pupal stage of Spodoptera litura in compound-treated castor leaves assessed as pupal weight at 5 ug/cm2 (reference value: 302.4 +/- 5.9 mg)
Spodoptera litura [20] = test: Antifeedant activity against third-instar larval stage of Spodoptera litura in compound-treated castor leaves assessed as decrease in diet consumption at 10 ug/cm2 after 24 hr by no-choice leaf disk assay relative to acetone-treated control; set-up: scale not given: the % may be the effect or the level left; how it was run: as §1
Spodoptera litura [21] = test: Insecticidal activity against third-instar larval stage of Spodoptera litura in compound-treated castor leaves assessed as larval mortality at 5 ug/cm2 relative to control
Spodoptera litura [22] = test: Insecticidal activity against pupal stage of Spodoptera litura in compound-treated castor leaves assessed as pupal duration time at 5 ug/cm2 (reference value: 9.2 +/- 0.74 days)
Spodoptera litura [23] = test: Insecticidal activity against female adult Spodoptera litura in compound-treated castor leaves assessed as adult longevity time at 10 ug/cm2 (reference value: 10 +/- 0.63 days)
Spodoptera litura [24] = test: Insecticidal activity against pupal stage of Spodoptera litura in compound-treated castor leaves assessed as pupal mortality at 10 ug/cm2 relative to control
Spodoptera litura [25] = test: Insecticidal activity against third-instar larval stage of Spodoptera litura in compound-treated castor leaves assessed as larval mortality at 10 ug/cm2 relative to control
Earias vittella [26] = test: Antifeedant activity against third-instar larval stage of Earias vitella assessed as decrease in diet consumption at 10 ug/cm3 administered through artificial diet containing Abelmoschus esculentus seed powder after 24 hr relative to acetone-treated control; set-up: scale not given: the % may be the effect or the level left; how it was run: as §2
Spodoptera litura [27] = test: Insecticidal activity against pupal stage of Spodoptera litura in compound-treated castor leaves assessed as pupal mortality at 5 ug/cm2 relative to control
Earias vittella [28] = test: Insecticidal activity against third-instar larval stage of Earias vitella assessed as total larval duration time at 5 ug/cm3 administered through artificial diet containing Abelmoschus esculentus seed powder (reference value: 8.2 +/- 0.48 days)
Earias vittella [29] = test: Insecticidal activity against female adult Earias vitella assessed as adult longevity time at 10 ug/cm3 administered through artificial diet containing Abelmoschus esculentus seed powder (reference value: 8.6 +/- 0.48 days)
Spodoptera litura [30] = test: Insecticidal activity against pupal stage of Spodoptera litura in compound-treated castor leaves assessed as pupal duration time at 10 ug/cm2 (reference value: 9.2 +/- 0.74 days)
Spodoptera litura [31] = test: Insecticidal activity against adult Spodoptera litura in compound-treated castor leaves assessed as adult deformity at 5 ug/cm2 relative to control
Earias vittella [32] = test: Insecticidal activity against adult Earias vitella assessed as adult deformity at 5 ug/cm3 administered through artificial diet containing Abelmoschus esculentus seed powder (reference value: 4%)
Spodoptera litura [33] = test: Insecticidal activity against male adult Spodoptera litura in compound-treated castor leaves assessed as adult longevity time at 5 ug/cm2 (reference value: 9.4 +/- 0.48 days)
Earias vittella [34] = test: Insecticidal activity against female adult Earias vitella assessed as adult longevity time at 5 ug/cm3 administered through artificial diet containing Abelmoschus esculentus seed powder (reference value: 8.6 +/- 0.48 days)
Earias vittella [35] = test: Insecticidal activity against third-instar larval stage of Earias vitella assessed as total larval duration time at 10 ug/cm3 administered through artificial diet containing Abelmoschus esculentus seed powder (reference value: 8.2 +/- 0.48 days)
Earias vittella [36] = test: Insecticidal activity against pupal stage of Earias vitella assessed as pupal duration time at 5 ug/cm3 administered through artificial diet containing Abelmoschus esculentus seed powder (reference value: 6.4 +/- 0.21 days)
Earias vittella [37] = test: Insecticidal activity against male adult Earias vitella assessed as adult longevity time at 5 ug/cm3 administered through artificial diet containing Abelmoschus esculentus seed powder (reference value: 8.2 +/- 0.4 days)
Spodoptera litura [38] = test: Insecticidal activity against male adult Spodoptera litura in compound-treated castor leaves assessed as adult longevity time at 10 ug/cm2 (reference value: 9.4 +/- 0.48 days)
Earias vittella [39] = test: Insecticidal activity against adult Earias vitella assessed as adult emergence at 5 ug/cm3 administered through artificial diet containing Abelmoschus esculentus seed powder (reference value: 88%)
Earias vittella [40] = test: Insecticidal activity against pupal stage of Earias vitella assessed as pupal duration time at 10 ug/cm3 administered through artificial diet containing Abelmoschus esculentus seed powder (reference value: 6.4 +/- 0.21 days)

SMILES | Time (Earias vittella [1]) | Activity (Earias vittella [2]) | Time (Spodoptera litura [3]) | Activity (Spodoptera litura [4]) | Activity (Spodoptera litura [5]) | Time (Spodoptera litura [6]) | mortality (Earias vittella [7]) | Activity (Earias vittella [8]) | Activity (Earias vittella [9]) | Activity (Spodoptera litura [10]) | mortality (Earias vittella [11]) | Activity (Earias vittella [12]) | Activity (Earias vittella [13]) | mortality (Earias vittella [14]) | Activity (Spodoptera litura [15]) | Activity (Spodoptera litura [16]) | mortality (Earias vittella [17]) | Time (Spodoptera litura [18]) | Activity (Spodoptera litura [19]) | Activity (Spodoptera litura [20]) | also measured
CC(=O)OC[C@@]12[C@@H](OC(C)=O)C[C@@H](C)[C@](C)([C@@H]3C[C@H]4CC(O)O[C@H]4O3)[C@H]1CC[C@H](OC(C)=O)[C@]21CO1 (stereo not given in full) [15-HYDROXYEPICARYOPTIN] | 6.2 days | 4% | 13.5 days | 9.6% | 70.4% | 14.2 days | 34% | 57.2 mg | 58 mg | 74% | 8% | 62.15% | 62% | 28% | 62.4% | 258.8 mg | 8% | 7.4 days | 272.2 mg | 78% | mortality at 5 µg/cm2 (Spodoptera litura [21]): 20%; Time (Spodoptera litura [22]): 10.8 days; Time (Spodoptera litura [23]): 7 days; mortality at 10 µg/cm2 (Spodoptera litura [24]): 27.6%; mortality at 10 µg/cm2 (Spodoptera litura [25]): 32%; Activity (Earias vittella [26]): 71.84%; mortality at 5 µg/cm2 (Spodoptera litura [27]): 22.5%; Time (Earias vittella [28]): 9.8 days; Time (Earias vittella [29]): 6.6 days; Time (Spodoptera litura [30]): 11.6 days; Activity (Spodoptera litura [31]): 7.2%; Activity (Earias vittella [32]): 4%; Time (Spodoptera litura [33]): 8 days; Time (Earias vittella [34]): 6.8 days; Time (Earias vittella [35]): 10.2 days; Time (Earias vittella [36]): 9 days; Time (Earias vittella [37]): 6.6 days; Time (Spodoptera litura [38]): 7.5 days; Activity (Earias vittella [39]): 68%; Time (Earias vittella [40]): 9.6 days
CC[C@@](C)(OC(C)=O)C(=O)O[C@H]1[C@H](OC(C)=O)C[C@@H]2[C@@](C)([C@@H]3C[C@H]4C=CO[C@H]4O3)[C@H](C)C[C@H](OC(C)=O)[C@@]2(COC(C)=O)[C@@]12CO2 [CLERODENDRIN B ACETATE] | 6.4 days | 4% | 12.6 days | 8.8% | 72% | 13.1 days | 32% | 64.2 mg | 71.2 mg | 65.8% | 4% | 51% | 64% | 24% | 64% | 273.2 mg | 4% | 8.2 days | 284.4 mg | 75% | mortality at 5 µg/cm2 (Spodoptera litura [21]): 20%; Time (Spodoptera litura [22]): 10.2 days; Time (Spodoptera litura [23]): 8 days; mortality at 10 µg/cm2 (Spodoptera litura [24]): 27%; mortality at 10 µg/cm2 (Spodoptera litura [25]): 24%; Activity (Earias vittella [26]): 69%; mortality at 5 µg/cm2 (Spodoptera litura [27]): 22.7%; Time (Earias vittella [28]): 9.2 days; Time (Earias vittella [29]): 7.2 days; Time (Spodoptera litura [30]): 11 days; Activity (Spodoptera litura [31]): 4.8%; Activity (Earias vittella [32]): 4%; Time (Spodoptera litura [33]): 9 days; Time (Earias vittella [34]): 7.4 days; Time (Earias vittella [35]): 9.7 days; Time (Earias vittella [36]): 7 days; Time (Earias vittella [37]): 6.8 days; Time (Spodoptera litura [38]): 8.5 days; Activity (Earias vittella [39]): 72.5%; Time (Earias vittella [40]): 8.8 days
CC[C@@](C)(OC(C)=O)C(=O)O[C@H]1[C@H](O)C[C@@H]2[C@@](C)([C@@H]3C[C@H]4C=CO[C@H]4O3)[C@H](C)C[C@H](OC(C)=O)[C@@]2(COC(C)=O)[C@@]12CO2 [CLERODENDRIN B] | 4.6 days | 16% | 14.5 days | 16.8% | 59.2% | 15.8 days | 42.5% | 50.4 mg | 55 mg | 76.5% | 15% | 74.85% | 44% | 40% | 46.4% | 220.2 mg | 20% | 6.4 days | 240 mg | 84.9% | mortality at 5 µg/cm2 (Spodoptera litura [21]): 32%; Time (Spodoptera litura [22]): 12 days; Time (Spodoptera litura [23]): 5.2 days; mortality at 10 µg/cm2 (Spodoptera litura [24]): 37%; mortality at 10 µg/cm2 (Spodoptera litura [25]): 44%; Activity (Earias vittella [26]): 82.14%; mortality at 5 µg/cm2 (Spodoptera litura [27]): 29.4%; Time (Earias vittella [28]): 10.6 days; Time (Earias vittella [29]): 4.8 days; Time (Spodoptera litura [30]): 13 days; Activity (Spodoptera litura [31]): 12%; Activity (Earias vittella [32]): 8%; Time (Spodoptera litura [33]): 6.8 days; Time (Earias vittella [34]): 5.8 days; Time (Earias vittella [35]): 11.2 days; Time (Earias vittella [36]): 10 days; Time (Earias vittella [37]): 5.4 days; Time (Spodoptera litura [38]): 6.2 days; Activity (Earias vittella [39]): 52.5%; Time (Earias vittella [40]): 12.2 days
